Laboratory results published in ChEMBL document CHEMBL4354866, “TREK Channel Family Activator with a Well-Defined Structure-Activation Relationship for Pain and Neurogenic Inflammation” (J Med Chem, 2020).
The source made the active and inactive calls.

Legend:
[1] = target: T1, Potassium channel subfamily K member 2 (Homo sapiens) (UniProt O95069); assay: Activation of recombinant human TREK1 expressed in HEK293T cells assessed as change in probability of open channel by inside-out patch electrophysiological analysis; assay type: cell-based
T1 sequence (whole entry): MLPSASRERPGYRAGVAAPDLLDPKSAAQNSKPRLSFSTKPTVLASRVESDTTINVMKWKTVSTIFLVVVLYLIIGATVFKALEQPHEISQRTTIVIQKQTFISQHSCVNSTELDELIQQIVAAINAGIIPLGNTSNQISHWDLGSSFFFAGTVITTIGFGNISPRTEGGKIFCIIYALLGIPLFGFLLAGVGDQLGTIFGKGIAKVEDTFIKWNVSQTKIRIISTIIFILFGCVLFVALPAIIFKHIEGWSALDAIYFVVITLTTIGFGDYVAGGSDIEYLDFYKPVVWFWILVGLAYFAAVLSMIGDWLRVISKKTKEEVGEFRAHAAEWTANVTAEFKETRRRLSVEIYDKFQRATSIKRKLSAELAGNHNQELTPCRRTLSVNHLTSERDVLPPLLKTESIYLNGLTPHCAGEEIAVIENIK
Outline: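 Inside-out patches from HEK-293T cells expressing human TREK-1 (pEGFP-N1), 10 μM compound. Conductance taken as first open-state amplitude over voltage at -60 or +60 mV.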

[2] = target: T2, Potassium channel subfamily K member 2 (Homo sapiens, UniProt O95069, G275C); assay: Activation of recombinant human TREK1 G275C mutant expressed in HEK293T cells assessed as increase in K+ current amplitude in presence of MTSET by whole cell voltage clamp electrophysiological analysis; assay type: cell-based
Outline: (§1)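 Human TREK-1 G275C expressed in HEK-293T, whole-cell ramp recordings. Tested with or without MTSET, 1 mM final, diluted from 0.5 M DMSO stock within 120 s of application. Concentration–response curves for EC50, n = 5–19; 10 μM single-point comparison by one-way ANOVA with Tukey test.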

[3] = target: T2, Potassium channel subfamily K member 2; assay: Activation of recombinant human TREK1 G275C mutant expressed in HEK293T cells assessed as increase in K+ current amplitude by whole cell voltage clamp electrophysiological analysis; assay type: cell-based; outline: as §1
[4] = system: Mus musculus; assay: Analgesic activity in ip dosed mouse assessed as increase in tail flick latency time measured up to 120 mins at 52 degC by tail immersion test; assay type: functional, organism-based
Outline: (§2)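 Male BALB/c or C57BL/6 mice, 6–8 weeks, acclimated in a holder 15 min/day for 3 days. Distal 3 cm of tail immersed at 5, 20, 40, 46 or 52 °C; flick latency recorded, cut-off 15 s. Compound i.p. in 5% DMSO/5% Tween 80/90% saline (1.25–10 mg/kg at 52 °C; 5 mg/kg across temperatures).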

[5] = system: Mus musculus; assay: Analgesic activity in mouse assessed as increase in tail flick latency time at 5 mg/kg, ip at 5 to 52 degC by tail immersion test; assay type: functional, organism-based; outline: as §2
[6] = target: T3, Potassium channel subfamily K member 2 (Rattus norvegicus) (UniProt Q920B6); assay: Activation of TREK in depolarized Sprague-Dawley rat DRG neurons assessed as reversal potential of K+ current at 10 uM by whole cell voltage clamp electrophysiological analysis
T3 sequence (whole entry): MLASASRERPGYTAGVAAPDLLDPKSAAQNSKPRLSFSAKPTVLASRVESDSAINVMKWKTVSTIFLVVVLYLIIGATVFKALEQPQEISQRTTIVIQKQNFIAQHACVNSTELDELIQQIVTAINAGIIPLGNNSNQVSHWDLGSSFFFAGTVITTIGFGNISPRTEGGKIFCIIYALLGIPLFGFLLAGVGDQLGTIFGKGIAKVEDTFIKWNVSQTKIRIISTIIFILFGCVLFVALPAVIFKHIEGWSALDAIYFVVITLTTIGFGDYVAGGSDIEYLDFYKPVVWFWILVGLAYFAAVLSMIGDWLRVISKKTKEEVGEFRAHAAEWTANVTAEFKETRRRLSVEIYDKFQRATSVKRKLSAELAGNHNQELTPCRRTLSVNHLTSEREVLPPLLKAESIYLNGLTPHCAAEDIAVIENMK
Outline: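 Rat DRG neurons, whole-cell voltage clamp in 3 mM external K⁺. Voltage ramps -20 to -120 mV before and during 10 μM compound. The compound-sensitive current was obtained by subtraction, and its reversal potential was read where it could be resolved (4 cells).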

[7] = target: T3, Potassium channel subfamily K member 2 (Rattus norvegicus); assay: Activation of TREK in depolarized Sprague-Dawley rat DRG neurons assessed as resting membrane potential at 10 uM by whole cell […] electrophysiological analysis
Outline: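 Dissociated rat DRG neurons in current clamp, held at 0 pA. Resting membrane potential recorded before and during 10 μM compound; n = 18 cells from 4 rats; paired t test.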

T2 sequence (O95069 whole entry G275C): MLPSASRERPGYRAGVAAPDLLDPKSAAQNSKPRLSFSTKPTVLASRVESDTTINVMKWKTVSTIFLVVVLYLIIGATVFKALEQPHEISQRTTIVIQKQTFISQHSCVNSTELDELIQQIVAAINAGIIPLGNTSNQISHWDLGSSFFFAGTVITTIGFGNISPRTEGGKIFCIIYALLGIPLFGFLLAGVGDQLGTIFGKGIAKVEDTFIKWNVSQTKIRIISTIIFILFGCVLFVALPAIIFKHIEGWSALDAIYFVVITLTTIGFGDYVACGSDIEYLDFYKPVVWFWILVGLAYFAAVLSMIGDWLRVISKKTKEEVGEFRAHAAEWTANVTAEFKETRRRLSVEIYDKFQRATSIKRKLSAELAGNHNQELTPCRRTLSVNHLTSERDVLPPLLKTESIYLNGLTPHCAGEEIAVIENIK

Cc1ccc2nc(-c3ccc(NC(=O)[C@@H]4CC[C@H](C(=O)O)C4)cc3)sc2c1
Activity [1]: inactive
EC50 [2]: 18.4 µM
EC50 [3]: 15.2 µM
Activity [4]: Dose-dependent effect
Activity [5]: Active
Activity [6]: -75 mV
Activity [7]: 1.12 mV
